Data from ChEMBL document CHEMBL4138193, “Novel indole and triazole based hybrid molecules exhibit potent anti-adipogenic and antidyslipidemic activity by activating Wnt3a/β-catenin pathway” (Eur J Med Chem, 2018).
The source made the active and inactive calls. No cut-off for these calls is given here.

What was measured:
[1] = species on record: Mus musculus; assay: Activation of Wnt3a/beta-catenin in mouse 3T3L1 cells assessed as down-regulation of CDK6 expression at 20 uM after 16 to 24 hrs in presence of FH353 by Western blot analysis; format: cell-based
Outline: (§1)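 Confluent 3T3-L1 cells given differentiation media (IBMX/insulin/dexamethasone) with 20 µM compound, with or without the β-catenin/TCF inhibitor FH353 (10 µM). Proteins isolated at 16 and 24 h and Western blotted after SDS-PAGE and nitrocellulose transfer. Blocking in 5% milk/TBS-T, primary antibody overnight at 4 °C, chemiluminescent detection, β-actin control, three independent experiments.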

[2] = test system: 3T3-L1; assay: Anti-adipogenic activity in mouse 3T3L1 cells assessed as reduction in lipid accumulation at early differentiation stage at 20 uM measured up to 3 days by Oil Red O absorbance method; format: functional, cell-based
Outline: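 3T3-L1 or C3H10T1/2 cells given 20 µM compound with differentiation media for different time periods. Oil red O stain extracted from accumulated lipid with isopropanol and absorbance read at 492 nm. n=3, mean ± SD, Student t test against MDI+ group.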

[3] = test system: C3H 10T1/2; assay: Anti-adipogenic activity in mouse differentiated C3H10T1/2 cells assessed as reduction in lipid accumulation at 5 to 20 uM after 20 mins by Oil Red O absorbance method; format: functional, cell-based
Outline: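 C3H10T1/2 or human MSC differentiated with IBMX/insulin/dexamethasone media containing 5, 10 or 20 µM compound. Cells stained with Oil red O (0.36% in 60% isopropanol, 20 min), dye extracted with isopropanol, absorbance read at 492 nm. n=3, mean ± SD, Student t test against MDI group.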

[4] = test system: 3T3-L1; assay: Cell cycle arrest in mouse 3T3L1 cells assessed as reduction in accumulation at S phase at 10 to 20 uM after 24 hrs by propidium iodide-staining based flow cytometry; format: functional
Outline: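 Confluent 3T3-L1 preadipocytes given differentiation medium (0.5 mM IBMX, 5 µg/ml insulin, 250 nM dexamethasone) with 10 or 20 µM for 16 and 24 hr. Cells trypsinized, fixed in ice-cold 70% ethanol for 2 hr, stained with propidium iodide (40 µg/ml in RNase A buffer, 30 min, room temperature). Flow cytometry gave the fractions in G1, S and G2/M; three independent experiments.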

[5] = species on record: Mus musculus; assay: Activation of Wnt3a/beta-catenin in mouse 3T3L1 cells assessed as down-regulation of PPARgamma expression at 20 uM after 2 to 6 days in presence of FH353 by Western blot analysis; format: cell-based
[6] = species on record: Homo sapiens; assay: Anti-adipogenic activity in human differentiated MSC assessed as reduction in lipid accumulation at 5 to 20 uM after 20 mins by Oil Red O staining based microscopic method; format: functional
Outline: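 C3H10T1/2 or hMSC adipocytes differentiated alongside 5, 10 or 20 µM compound in differentiation media, stained with Oil red O. Images taken by bright-field microscopy at 10x and 20x, representative of three independent experiments.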

[7] = test system: Syrian golden hamster; assay: Anti-adipogenic activity in high fat diet-induced dyslipidemia Syrian Golden hamster model assessed as decrease in PPARgamma levels in eWAT at 100 mg/kg, po administered for 1 week by Western blot analysis; format: functional, organism-based; conditions: Mesocricetus auratus
Outline: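 Male Syrian golden hamsters (8–10 wk, 100–120 g) fed 45% kcal HFD for 4 days, then dosed orally at 100 mg/kg in 0.5% NaCMC for one week, n=4 per group. Fenofibrate 100 mg/kg p.o. used as positive control. Epididymal WAT proteins Western blotted, three independent experiments.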

[8] = species on record: Mus musculus; assay: Activation of Wnt3a/beta-catenin in mouse 3T3L1 cells assessed as increase in CREB mRNA expression at 20 uM by qRT-PCR analysis; format: cell-based
Outline: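 3T3-L1 cells differentiated with IBMX/dexamethasone/insulin media with or without 20 µM compound over the differentiation period. RNA extracted with TRIZOL, 500 ng reverse-transcribed to cDNA, then quantitative real-time PCR. Three independent experiments run in triplicate, mean ± SD, one-way ANOVA with Bonferroni posttest.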

[9] = test system: Syrian golden hamster; assay: Anti-dyslipidemic activity in high fat diet-induced dyslipidemia Syrian Golden hamster model assessed as decrease in serum ALT levels at 100 mg/kg, po administered for 1 week followed by overnight fasting post last dose by clinical bio-analyzer analysis; format: functional, organism-based; conditions: Mesocricetus auratus
Outline: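 Male Syrian golden hamsters (8–10 wk, 100–120 g), 4 per group, given 45% kcal HFD for 4 days, then 100 mg/kg p.o. in 0.5% NaCMC daily for one week alongside HFD. Blood taken from retro-orbital plexus after overnight fast. TG, HDL, LDL, ALT, AST measured on a clinical bio-analyzer and NEFA by kit. Mean ± SEM, one-way ANOVA with Bonferroni.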

[10] = species on record: Mus musculus; assay: Activation of Wnt3a/beta-catenin in differentiated mouse 3T3L1 cells assessed as upregulation of phosphorylated beta-catenin expression at 20 uM after 16 to 24 hrs by Western blot analysis
Outline: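 3T3-L1 preadipocytes grown to confluence in high-glucose DMEM/10% FBS, then given differentiation media (0.5 mM IBMX, 5 µg/ml insulin, 250 nM dexamethasone) with or without 20 µM compound. Protein isolated at set time points, lysed with protease/phosphatase inhibitors, BCA-quantified, resolved by 8–12% SDS-PAGE, immunoblotted with ECL detection. β-actin loading control, densitometry normalized to actin, n=3.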

[11] = test system: Syrian golden hamster; assay: Induction of reverse cholestrol transport in high fat diet-induced dyslipidemia Syrian Golden hamster model assessed as increase in ApoA mRNA expression in liver at 100 mg/kg, po administered for 1 week by qRT-PCR analysis; format: functional, organism-based; conditions: Mesocricetus auratus
[12] = test system: Syrian golden hamster; assay: Induction of reverse cholestrol transport in high fat diet-induced dyslipidemia Syrian Golden hamster model assessed as increase in ABCG5 mRNA expression in eWAT at 100 mg/kg, po administered for 1 week by qRT-PCR analysis; format: functional, organism-based; conditions: Mesocricetus auratus
[13] = test system: 3T3-L1; assay: Anti-adipogenic activity in mouse differentiated 3T3L1 cells assessed as inhibition of adipogenesis at 20 uM after 20 mins by Oil Red O staining based assay; format: functional
Outline: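 3T3-L1 preadipocytes given 20 µM compound with differentiation media. Oil red O stain (20 min) extracted, absorbance at 492 nm measured against MDI+ control, n=3, mean ± SD, Student t test.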

[14] = species on record: Mus musculus; assay: Activation of Wnt3a/beta-catenin in mouse 3T3L1 cells assessed as down-regulation of cyclinD expression at 20 uM after 16 to 24 hrs by Western blot analysis; format: cell-based
Outline: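 3T3-L1 cells given MDI differentiation media (0.5 mM IBMX, 5 µg/ml insulin, 250 nM dexamethasone) with or without 20 µM compound. Proteins isolated at 16 and 24 h and probed by Western blot for CDK2, CDK4, CDK6, cyclin D1 and D3. Densitometry normalized to actin, n=3, mean ± SD, Student t test.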

[15] = test system: Syrian golden hamster; assay: Induction of reverse cholestrol transport in high fat diet-induced dyslipidemia Syrian Golden hamster model assessed as reduction in hepatic lipid vacuoles hypertrophy at 100 mg/kg, po administered for 1 week by H and E staining based assay; format: functional, organism-based; conditions: Mesocricetus auratus
[16] = species on record: Mus musculus; assay: Activation of Wnt3a/beta-catenin in mouse 3T3L1 cells assessed as down-regulation of cyclinD1 expression at 20 uM after 16 to 24 hrs in presence of FH353 by Western blot analysis; format: cell-based; outline: as §1

Which results are given for Cc1ccc(S(=O)(=O)N(Cc2cn(Cc3cccc(F)c3F)nn2)Cc2cn(S(=O)(=O)c3ccc(C)cc3)c3ccccc23)cc1?
Activity [1]: inactive; Activity [2]: Active; Activity [3]: Active; Activity [4]: inactive; Activity [5]: inactive; Activity [6]: Active; Activity [7]: Active; Activity [8]: Active; Activity [9]: Active; Activity [10]: Active; Activity [11]: Active; Activity [12]: Active; inhibition at 20 µM [13]: 71.5%; Activity [14]: Active; Activity [15]: Active; Activity [16]: inactive
